Hits are enriched below; roughly 2.2% of the tested compounds scored in any of these assays.
Wee1 stabilizer: human Wee1 degradation inhibition, primary screen. P30291. 220,000 compounds, 1.2% hits. HeLa Luc-Wee1K328M stability, luciferase luminescence; 100% = proteasome inhibitor MG132 effect. reporter increase, % at 5 µM. AID 1321;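 active means activation above the mean of all tested compounds plus 3 SD, set per screening run, cut at about 8.8% in these data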;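 further: cells exposed to compound for 20 h before luminescence read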
Target sequence (P30291 whole entry K328M): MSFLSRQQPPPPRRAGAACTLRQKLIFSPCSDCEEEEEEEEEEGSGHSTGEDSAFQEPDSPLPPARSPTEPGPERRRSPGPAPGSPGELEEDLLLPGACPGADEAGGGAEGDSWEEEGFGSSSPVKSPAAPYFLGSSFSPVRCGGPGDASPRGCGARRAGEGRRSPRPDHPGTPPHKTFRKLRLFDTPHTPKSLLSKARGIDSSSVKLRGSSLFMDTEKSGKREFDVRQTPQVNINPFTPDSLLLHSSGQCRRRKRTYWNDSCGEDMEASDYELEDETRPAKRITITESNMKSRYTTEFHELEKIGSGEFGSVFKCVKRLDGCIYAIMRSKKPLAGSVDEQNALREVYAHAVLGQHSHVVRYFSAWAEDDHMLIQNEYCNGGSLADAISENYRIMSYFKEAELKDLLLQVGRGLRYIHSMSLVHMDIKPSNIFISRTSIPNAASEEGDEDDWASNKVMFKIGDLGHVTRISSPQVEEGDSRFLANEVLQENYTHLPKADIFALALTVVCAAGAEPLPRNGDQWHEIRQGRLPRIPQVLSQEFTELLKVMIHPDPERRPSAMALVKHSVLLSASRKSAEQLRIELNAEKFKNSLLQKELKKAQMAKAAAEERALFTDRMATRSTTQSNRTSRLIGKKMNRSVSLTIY
INS promoter inh: TRM-6 insulin promoter activity inhibition; TRM-6 cells, insulin promoter-eGFP reporter, imaging; reporter expression induced with tamoxifen; 130,000 compounds, 0.9% hits; inhibition, % at 2 µM;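 active means inhibition above the mean plus 3 SD, with well images judged a real hit on visual review, cut at about 60% in these data, passing the limit was not always enough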
Ins promoter up: MIN6 insulin promoter up-regulation; z-score at 5 µM; MIN6 insulin promoter-GFP reporter, high-content imaging; hits give high values; AID 1625; 190,000 compounds, 0.3% hits;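 active means z-score above 3 at 5 µM with at least 500 cells counted in the well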
RBBP9 inhibitor: inhibitors of human serine hydrolase RBBP9; O75884; recombinant RBBP9, FP-Rh probe fluorescence polarization; inhibition, % at 7.94 µM; 220,000 compounds, 0.2% hits; AID 1515;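 active means inhibition above the campaign mean of all tested compounds plus 3 SD, cut at about 14% in these data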
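Controls: DMSO-treated enzyme wells and wells lacking RBBP9 | Material: RBBP9 protein | Technique: Fluorescence polarization | Replication: Single well per compound, no replicates | Buffer or medium: Tris-NaCl-Pluronic buffer, pH 8.0 | Timing: 30 min compound preincubation, 45 min probe labeling, 25 °C | Read-out basis: Percent inhibition from mP, scaled between DMSO and no-protein wells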
Hsp70 activator: Hsp70 transcriptional activation, primary screen | 200,000 compounds, 0.04% hits | activation, % at 10 µM | AID 1203 | HeLa Hsp70 promoter luciferase reporter, luminescence; scaled: vehicle 0, proteasome-inhibitor control 100%;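 active means activation above the mean across all tested compounds plus 3 SD, cutoff set per campaign, cut at about 5.5% in these data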
Mdm2 ligase inh: Mdm2 E3 ligase (human) inhibition; Q00987; cell-based MDM2 ubiquitination luciferase reporter, 2 h; 0 = plate control, 100 = twice control, blank-subtracted; signal enhancement, % at 5 µM; 210,000 compounds, 0.11% hits; AID 1230;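 active means signal enhancement of 30% or more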;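 further: luminescence tracks abundance of the self-degrading MDM2-luciferase fusion protein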
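Assay system: stable mammalian line carrying autodegrading MDM2–luciferase fusion reporter; amount: 2000 cells seeded into each well; buffer or medium: DMEM; benchmarks: plate control and blank wells; signal: luciferase luminescence; timing: 2 h compound exposure at 37 °C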
Of the large screens only hits and unclear results are named; the others gave an inactive call.

CCNC(=O)CN1C(=O)NC(CCc2ccccc2)C1=O (stereo not given)	none
CC(C)OCCCNC(=S)Nc1ccc(S(N)(=O)=O)cc1	none
CCOc1cc(C2NC(=O)N(C)C(C)=C2C(=O)OC)cc(Br)c1O (stereo not given)	none
CC1=NN(c2ccccc2)C(=O)/C1=C\c1c(C)[nH]n(-c2ccccc2)c1=O	Wee1 stabilizer 16
Nc1nncn1C(=O)CCCOc1ccc(Cl)cc1Cl	none
CCOC(=O)N1CCN(C(=O)c2cc3c(s2)-c2ccc(Cl)cc2S(=O)(=O)C3)CC1	Wee1 stabilizer 10 (no result: INS promoter inh)
Cc1ccc2c(c1)NC(=O)C(CC(=O)N(C)Cc1ccccc1)O2 (stereo not given)	none (no result: INS promoter inh)
CCc1ccc(NC(=O)N(CCCN2CCOCC2)C(C)c2cc3cccc(OC)c3o2)cc1 (stereo not given)	none
Cc1ccccc1OCCSc1nnc(-c2cccnc2)n1N	none (no result: INS promoter inh)
CCN1C/C(=C/c2cccc([N+](=O)[O-])c2)C(=O)/C(=C/c2cccc([N+](=O)[O-])c2)C1	INS promoter inh 100.0
CC(=O)c1cc2c(cc1NS(=O)(=O)c1ccc(F)cc1)OCO2	none (no result: INS promoter inh)
Cc1ccc(Sc2ncnc3onc(C)c23)c(C)c1	Wee1 stabilizer 9.1
CCCNC(=O)Cn1nc(C(F)(F)F)c2c1CCCC2	none (no result: Ins promoter up)
Cc1ccc(-c2cc(N)n(-c3ccccc3)n2)cc1	Ins promoter up 5.3
CCCNc1nc(N2CCCC2)nc(N2CCCC2)n1	INS promoter inh 83 (no result: Ins promoter up)
CCCn1nc(C(=O)Nc2cc(C(=O)OC)ccc2C)c2ccccc2c1=O	none (no result: INS promoter inh)
Cc1cc(-c2n[nH]c(=S)n2CC(C)C)cs1	Wee1 stabilizer 11
CCOC(=O)c1c(C)c(C(=O)NCc2ccc3c(c2)OCO3)c(C)n1C	none
CCCCP(=O)(CCCC)Cc1ccccc1O	Wee1 stabilizer 9.4
O=C(NCCOc1ccccc1)c1ccccc1NC(=O)C1CCCO1 (stereo not given)	Wee1 stabilizer 9.9 (no result: INS promoter inh)
Nc1nc(Nc2ccccc2)nc(N2CCOCC2)c1[N+](=O)[O-]	none (no result: INS promoter inh)
CCc1cc(C(=O)COc2ccc(F)cc2)c(O)cc1O	none (no result: INS promoter inh)
COc1cccc(CNC(=O)C2CCN(Cc3cnn(-c4ccccc4)c3-n3cccc3)CC2)c1	Wee1 stabilizer 8.9
c1ccc(N2CCN(c3nnnn3-c3ccccc3)CC2)cc1	Wee1 stabilizer 9.4
O=C(Nc1nnc(COc2ccc(Cl)cc2)s1)c1ccco1	Wee1 stabilizer 9.8 (no result: INS promoter inh)
COc1ccc(-c2noc(CCCC(=O)Nc3ccc(C(N)=O)cc3)n2)cc1	none
CCn1c(COc2ccccc2C)nnc1SCC(=O)O	none
COCC(C)NC(=O)CCc1nnc(C2(c3ccc(Cl)cc3)CCC2)o1 (stereo not given)	Wee1 stabilizer 8.9 (no result: INS promoter inh)
Cc1ccc(C)c(N2CCN(C(=O)c3csc4ccccc34)CC2)c1	none (no result: INS promoter inh)
CC(C)Cn1c(-c2csc(C(C)C)c2)n[nH]c1=S	none (no result: INS promoter inh)
O=C(CNC1CCCCCC1)Nc1ccccc1N1CCCCC1	Wee1 stabilizer 8.9
O=C(CCCOc1ccc(Cl)cc1Cl)N/N=C/c1ccco1	INS promoter inh 79
COCCCNC(=O)c1c(NC(=O)C2COc3ccccc3O2)sc2c1CCCC2 (stereo not given)	INS promoter inh 87.1 (no result: Ins promoter up)
COc1cccc(NC(=O)CSc2nc3c(oc4ccccc43)c(=O)[nH]2)c1	none
C=CCN=C1S/C(=C/c2cccc([N+](=O)[O-])c2)C(=O)N1CC=C	Wee1 stabilizer 9.9 (no result: INS promoter inh, Hsp70 activator)
O=C(c1nc2ccccn2c1CNCCCn1ncc2ccccc21)N1CCOCC1	none (no result: INS promoter inh)
Cn1c(Cn2c3ccccc3c3ccccc32)n[nH]c1=S	Wee1 stabilizer 9.4 (no result: INS promoter inh, Hsp70 activator)
CC(=O)C1=C(C)NC(SCC(=O)c2ccc(F)cc2)=C(C#N)C1c1ccco1 (stereo not given)	none (no result: INS promoter inh)
C=C(C)CN(CC)C(=O)CCc1nnc(CCc2c[nH]c3ccccc23)o1	none (no result: INS promoter inh)
CCOc1ccc(-n2nc(C(=O)N3CCN(CC)CC3)c3ccccc3c2=O)cc1	Wee1 stabilizer 9.6
O=C(NC(Cc1ccc2c(c1)OCO2)C(=O)N1CCCC1C(=O)O)c1ccccc1 (stereo not given)	INS promoter inh 87
COc1cc(CNC2CCCC2)cc(Br)c1OCC(=O)Nc1ccccc1C	none (no result: Ins promoter up)
N#C/C(=C\C1=C(N2CCOCC2)C(=C\c2ccc(Cl)cc2)/CC1)C(=O)Nc1ccccc1F	Ins promoter up 3.3
COc1ccc(C2OCC3(CO2)SC(=O)NC3=O)cc1 (stereo not given)	INS promoter inh 73 (no result: Ins promoter up)
Cc1cc(NC(=O)/C(C#N)=C/c2ccc(-c3ccc(SC(F)F)cc3)o2)n(-c2ccccc2)n1	Ins promoter up 3.4
Cc1ccccc1S(=O)(=O)Cc1ccc(C(=O)NCc2ccc(F)cc2)o1	none (no result: INS promoter inh, Ins promoter up)
